Screens (PubChem BioAssay)
CXCR6 inh: inhibitors of human CXCR6 receptor | CHO-K1 PathHunter CXCR6 beta-arrestin, luminescence | inhibition, % at 20 µM | 360,000 compounds, 0.36% hits | AID 602244; in the data active means inhibition above about 34%, passing the limit was not always enough;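 further: antagonist mode with CXCL16 agonist at 10 nM final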
Target sequence (O00574 whole entry, looked up): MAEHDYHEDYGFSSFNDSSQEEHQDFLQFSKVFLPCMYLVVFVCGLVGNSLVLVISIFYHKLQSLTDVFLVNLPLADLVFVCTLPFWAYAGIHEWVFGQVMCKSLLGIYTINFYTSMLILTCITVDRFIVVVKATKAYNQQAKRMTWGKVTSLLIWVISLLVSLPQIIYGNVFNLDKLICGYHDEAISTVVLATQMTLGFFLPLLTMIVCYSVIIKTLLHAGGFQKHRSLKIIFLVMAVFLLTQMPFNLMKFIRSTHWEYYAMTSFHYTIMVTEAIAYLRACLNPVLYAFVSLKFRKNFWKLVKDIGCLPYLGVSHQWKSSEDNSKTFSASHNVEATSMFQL
APJ antag: blocks the human apelin receptor APJ; P35414; CHO-K1 APJ beta-arrestin complementation, luminescence; inhibition, % at 20 µM; 330,000 compounds, 0.32% hits; AID 2521;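 active means inhibition above about 40% at 20 µM, limit read from the data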;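 further: cells challenged with 10 nM apelin-13 agonist together with compound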
CCR6 antagonist: blocks CCL20-driven beta-arrestin recruitment at human CCR6. CHO-K1 CCR6 PathHunter beta-arrestin, luminescence, CCL20-stimulated. inhibition, % at 20 µM. 340,000 compounds, 0.49% hits;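 active means compounds whose inhibition of the agonist-driven luminescence signal at 20 µM reaches about 50%, limit read from the data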;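 further: cells stimulated with CCL20 at 14 nM final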
APJ agonist: agonists of human APJ apelin receptor; P35414; CHO-K1 APJ PathHunter beta-arrestin, luminescence; 0% DMSO wells, 100% apelin; activation, % at 20 µM; 330,000 compounds, 0.11% hits;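 active means activation more than six SD over the plate average, tested at 20 µM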
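Material: CHO-K1 APJ beta-arrestin complementation cell line; Input: cell density 1000 per well; Incubation: compound stimulation 90 min at 25 °C, detection 60 min; Signal: luminescence from split beta-galactosidase complementation, Galacton Star/Emerald II substrate; Controls: DMSO-only wells as negative, 10 nM Apelin-13 as positive control.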
EBI2 block: EBI2 (human) antagonism; AID 651636; 360,000 compounds, 0.81% hits; inhibition, % at 5 µM; EBI2 beta-arrestin recruitment, luminescence, 7a,25-OHC stimulated; P32249; in the data active means inhibition above about 38%;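 further: enzyme fragment complementation signal reports receptor beta-arrestin coupling in cells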
Large screens that a line does not name were inactive. In the library only some 1.5% were active in any assay of this set; here they are far more common.

CCCCOc1cccc(C(=O)NC(=S)Nc2cccc(C(F)(F)F)c2)c1	CCR6 antagonist 51.5
COc1cc(/C=N/NC(N)=S)cc(Br)c1OCc1ccccc1F	none
CC(C)c1ccccc1NC(=O)Nc1nnc([C@H]2C[C@H](O)[C@@H](CO)O2)s1	none (no result: APJ antag, CCR6 antagonist, APJ agonist)
Nc1nn(-c2ccccc2)c(N)c1N=Nc1ccccc1	none
CC1CCN(C(=O)/C(=C/c2ccccc2Cl)c2ccccc2)CC1	none
Cc1ccc(Cc2c(-c3cccc(Cl)c3)nc3c4ccccc4ccn23)cc1	none (no result: APJ antag, CCR6 antagonist, APJ agonist)
O=C1CC(=O)OC(c2ccc([N+](=O)[O-])cc2)O1	CXCR6 inh 50 (no result: APJ antag, CCR6 antagonist, APJ agonist)
COC(=O)[C@]12CCCCC=C1N(Cc1ccc3c(c1)OCO3)C(=O)[C@H](CC(=O)NCc1cccc3ccccc13)C2	none (no result: CXCR6 inh, APJ antag, CCR6 antagonist, APJ agonist)
CC(Oc1ccccc1)C(=O)N1CCC2(CC1)Oc1ccc(F)cc1C(=O)C21CC(c2cccnc2)=NO1 (stereo not given)	EBI2 block 42
CC1=NN(C(N)=S)C(=O)C1N=Nc1c(Cl)cc([N+](=O)[O-])cc1Cl (stereo not given)	CXCR6 inh 40, CCR6 antagonist 57
CNC(CC(=O)c1ccc([N+](=O)[O-])cc1)C(Cl)(Cl)Cl (stereo not given)	CXCR6 inh 89.6 (no result: APJ antag, CCR6 antagonist, APJ agonist)
CC(C)Oc1cccc(C(=O)NC(=S)Nc2cccc(C(F)(F)F)c2)c1	none (no result: CCR6 antagonist)
O=C1[C@@H]2Cc3c([nH]c4ccccc34)C(c3cccc([N+](=O)[O-])c3)N2C(=O)CN1CCCO (stereo not given in full)	CCR6 antagonist 51
O=C(COC(=O)Cc1c(Cl)cccc1Cl)Nc1ccccc1-c1ccccc1	none
COc1cc(/C=C2\CC/C(=C\c3cc(OC)c(OC)c(OC)c3)C2=O)cc(OC)c1OC	none
COc1ccc(-c2sc3ccc(OC)cc3c2-c2ccc(OCCN3CCOCC3)cc2)cc1	EBI2 block 52.2 (no result: APJ antag, APJ agonist)
CCN(C(=S)Nc1ccc(OC(F)F)cc1)C1CCCCC1	EBI2 block 46.6
CC1CCN(C(=O)c2ccc3c(c2NCCO)C(=O)c2ccccc2C3=O)CC1	EBI2 block 46.0
CC1CCN(S(=O)(=O)c2ccc(NC(=S)NC(=O)c3ccc(Cl)cc3)cc2)CC1	CCR6 antagonist 54.9
N#C/C(=C\c1ccc(-c2ccccc2[N+](=O)[O-])o1)C(=O)Nc1nc(-c2cccs2)cs1	CCR6 antagonist 51
CS(=O)(=O)N(CC(=O)NC1CCCCC1)Cc1ccc(F)cc1	none
Cc1cc(NC(=O)CCN2CCN(C/C=C/c3ccccc3)CC2)ccc1Br	none
CC(C)(C)C1=CC(=Nc2ccccc2N)C=C(C(C)(C)C)C1=O	CCR6 antagonist 67
COc1cc(OC)cc(-c2c(Sc3ccccc3)c3cc(-c4ccc(SC)cc4)ccc3n2C)c1	none (no result: APJ antag, CCR6 antagonist, APJ agonist)
O=S1(=O)C=C(Sc2nc3ccccc3s2)c2ccccc21	CCR6 antagonist 72.4 (no result: CXCR6 inh, EBI2 block)
COc1ccc(CCNc2ccncn2)cc1	none
COc1cccc2sc(Nc3nc(-c4ccncc4)cs3)nc12	EBI2 block 73
CC(Oc1ccc(F)cc1)C(=O)Nc1cccc(-c2nn[nH]n2)c1 (stereo not given)	none
Cc1cnc(C(=O)OCc2nc3ccccc3o2)cn1	none
COc1cc(/C=C2/CCC/C(=C\c3cc(O)c(OC)c(Cl)c3)C2=O)cc(Cl)c1O	CCR6 antagonist 73.8
Cc1ccnc(N2C(=O)c3cccc4c([N+](=O)[O-])ccc(c34)C2=O)c1	CXCR6 inh 41.9
COc1ccc(N2C(=O)C(Cl)=C(Oc3cccc(OC)c3)C2=O)cc1	CCR6 antagonist 97
CCCCN1CC(C)(C)[C@H](CC(=O)NC)C1=O	none (no result: APJ antag, CCR6 antagonist, APJ agonist)
COc1cc(/C=C2\SC(=S)N(NS(=O)(=O)c3ccc(C)cc3)C2=O)ccc1O	CXCR6 inh 37
Cc1ccc([C@@H]2C[C@H]3[C@@H](CN2S(=O)(=O)c2ccc(C)cc2)C(=O)C[C@@H](c2ccc(Cl)cc2)N3S(=O)(=O)c2ccccc2C)cc1	none (no result: APJ antag, CCR6 antagonist, APJ agonist)
COc1ccc(C(=O)Nc2ccccc2C(=O)N2CCOCC2)cc1	none
O=C(Nc1ccccc1N1CCOCC1)c1ccc(Br)o1	CCR6 antagonist 51
Cc1cc(C)c2nc(SCC(=O)N3CC(=O)Nc4ccccc43)c(C#N)cc2c1	EBI2 block 49.1
